Sampled rows, rich in hits. Any-hit rate of the full collection: about 6.4%.
Jurkat tox 60K = cytotoxicity toward Jurkat cells; Jurkat E6.1 viability, ATP luminescence, 48 h; inhibition, % at 4 µM; hit rate 1.2% among 56,000; AID 463;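 active = inhibition above the mean inhibition of all tested compounds plus 3 SD, cut at about 28% in these data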
Ecoli WT expand = growth inhibitors of E. coli BW25113 wild type; OD600 absorbance; hit rate 0.15% among 98,000; growth inhibition, % at 100 µM;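 active = growth inhibition above about 50% at one test dose, limit read from the data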;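 also: growth measured after 20 h incubation at 37 °C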
H69AR growth 86K = growth inhibitors of human H69AR lung tumor cells; H69AR lung tumor viability, ATP luminescence, 72 h; hits give low values; viability, % at 10 µM; hit rate 6% among 85,000; AID 598;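 active = viability at or below 40%; inactive = viability above 40%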;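 also: multidrug resistant small cell line overexpressing MRP-1 efflux transporter; 100% = mean luminescence of untreated control wells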
HUVEC prolif 384 = blocks proliferation of human endothelial cells; HUVEC proliferation, CellTiter-Glo luminescence, 72 h; hits give low values; viability, % at 10 µM (by protocol); hit rate 1.1% among 86,000; AID 648;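 active = viability at or below 30%; inactive = viability above 30%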;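 also: 100% = median luminescence of DMSO-only cell control wells on each plate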
Lung fibro prol = blocks proliferation of human lung fibroblasts; LL 47 human lung fibroblast viability, ATP luminescence; hits give low values; viability, % at 10 µM; hit rate 1.1% among 85,000; AID 719;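 active = viability at or below 50% in the single dose screen; inactive = viability above 50%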;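 also: compound exposure lasted 72 h before the ATP readout; 100% = median luminescence of untreated cell-only wells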
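Test system: LL 47 human lung fibroblasts / Incubation: 72 h compound exposure at 37 °C after overnight plating / Technique: luminescent ATP detection, CellTiter-Glo / Compound dosing: 0.1% DMSO in all compound wells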
tolC growth inh = E. coli tolC mutant growth inhibition; AID 573; growth inhibition, % at 10 µM (by protocol); hit rate 2.2% among 65,000; E. coli BW25113 tolC mutant growth, OD615;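 active = growth inhibition at or above a cutoff equal to the mean over every tested compound plus 3 SD, cut at about 60% in these data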;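 also: growth measured after 20 h incubation at 37 °C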
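Test system: tolC-deleted E. coli BW25113; medium: LB with kanamycin 50 µg/mL; compound: single-point testing at 10 µM; incubation: 20 h compound exposure of bacteria at 37 °C; signal: OD at 615 nm; evaluation: growth inhibition in percent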
* = called active by the depositor; x = no result given.

SMILES	Jurkat tox 60K	Ecoli WT expand	H69AR growth 86K	HUVEC prolif 384	Lung fibro prol	tolC growth inh
COCCOC(=O)C1=C(C)NC(SCC(=O)NC(C)(C)C)=C(C#N)C1c1ccco1 (stereo not drawn)	x	8	67	85	101	20
Cc1[nH]nc2c1C(c1ccc(-c3ccccc3C#N)o1)C(C#N)=C(N)O2 (stereo not drawn)	-6	10	1.6*	31	74	17
COc1ccc(C/C(O)=C(\C#N)c2nc3ccccc3s2)cc1	x	-7	67	81	87	74*
Cc1ccc(N2CCN(CCc3nc4cc(NC(=O)c5ccco5)ccc4n3C)CC2)cc1	3	1	6.6*	96	97	32
O=C(CN1CCSCC1)N/N=C/c1ccc(F)c(F)c1	x	-14	90	99	94	x
Cc1ccc(/C(O)=C2\C(=O)C(=O)N(c3cc(C)on3)C2c2cccc(Br)c2)cc1 (stereo not drawn)	0	-7	x	85	100	65*
CCC(C)Sc1nc2ccccc2c(=O)[nH]1 (stereo not drawn)	x	x	84	91	93	x
O=P(OC1CCCCC1)(OC1CCCCC1)C(O)c1ccccc1 (stereo not drawn)	x	3	84	97	87	x
COc1cc2nc(NCCCN3CCN(C)CC3)n3nc(-c4ccccc4)nc3c2cc1OC	x	-15	28*	25*	87	x
O=C(Nc1nnc(-c2ccccc2Cl)o1)c1ccc(S(=O)(=O)N2CCCCCC2)cc1	5	-3	31*	3.0*	60	100*
Cc1ccc2cc3c(NC(=O)c4ccco4)nn(C)c3nc2c1	3	-7	35*	75	102	4
Cc1cccc(-n2c(SCc3cc(=O)n4ccsc4n3)nc3ccccc32)c1	8	-10	82	75	91	15
CCNc1nc2c(c(=O)[nH]c(=O)n2C)n1Cc1ccc(F)cc1	-7	4	x	x	x	0
COC(=O)C1=C(C)N(c2ccc(C(=O)OC)cc2)C(=O)C1	-2	-7	104	105	103	-10
COc1cccc(C(=O)CSc2nnc(-c3cc(OC)cc(OC)c3)o2)c1	-14	-17	8.7*	24*	97	-25
Cn1c(=O)[nH]c(=O)c2c1nc(N1CCOCC1)n2CCSc1ncccn1	4	x	103	97	103	-26
O=c1oc2ccccc2cc1NCc1ccccc1O	41*	12	70	91	95	25
CCc1nc(Nc2ccc(OC)c(OC)c2)c2nnn(Cc3ccccc3Cl)c2n1	x	x	56	27*	84	x
CN(C)C=NC(=O)c1ccc(N2CCN(c3ncc(C(F)(F)F)cc3Cl)CC2)cc1	x	-2	47	95	93	x
COn1c2c(c3c4nonc4ccc31)CCCC2	x	-4	105	68	106	x
COC(=O)c1sc2nc(-c3ccccc3)nc(N3CCN(C)CC3)c2c1C	1	15	71	46	80	3
Cc1ccc(S(=O)(=O)N2CCN(Cc3cc(C(C)C)ccc3O)CC2)cc1	3	-9	73	106	108	45
Cc1cccc2cc(C#N)c(SCC(=O)N3CCC(C)CC3)nc12	0	-9	82	82	92	17
CCCCOc1ccc(NC2=NC3(CCCCC3)N=C(N)N2)cc1	14	59*	75	71	61	99*
OC(COC(c1ccc(Cl)cc1)c1ccc(Cl)cc1)CN1CCCC1 (stereo not drawn)	x	25	25*	71	88	x
SMILES	Jurkat tox 60K	Ecoli WT expand	H69AR growth 86K	HUVEC prolif 384	Lung fibro prol	tolC growth inh
COc1ccc(NC(=O)/C(Cl)=C(/Cl)S(=O)(=O)Cc2ccccc2)cn1	x	12	1.9*	125	4.7*	x
CCN(C(=O)c1c(C)cc(=O)oc1C)c1ccc2c(c1)OCO2	x	-2	103	90	95	x
CC(C)(C)C(=O)/C(=C\c1ccc([N+](=O)[O-])cc1)n1cncn1	x	x	107	2.1*	2.1*	x
CCN(CC)S(=O)(=O)c1cccc(C(=O)Nc2cccc(C)c2)c1	x	-4	25*	92	102	x
Cc1cc(C)cc(NS(=O)(=O)c2ccc3c(c2)c(=O)n(C)c(=O)n3C)c1	x	0	83	34	34*	x
CC(C)(C)NC(=O)Cn1c(-c2nonc2N)nc2ccccc21	x	1	94	83	99	x
O=C(O)c1ccc2cccc(Cl)c2c1O	0	0	94	87	97	30
COc1cc2c(cc1OC)CN(Cc1ccc(OC)c(C)c1OC)CC2	16	-7	x	x	x	15

Bioassay records from PubChem.
